Results: ChEMBL document CHEMBL3877325, “Novel salicylanilides from 4,5-dihalogenated salicylic acids: Synthesis, antimicrobial activity and cytotoxicity” (Bioorg Med Chem, 2017)
In brackets after ≈: the same amount, converted by molar mass.

What was measured:
[1] = system: Mycobacterium tuberculosis; assay: Antimycobacterial activity against Mycobacterium tuberculosis H37Rv My 331/88 after 14 days by micromethod; assay type: functional; conditions: H37Rv My 331/88, 336 h
In short: (§1)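 MIC micromethod in Šula's semisynthetic medium at 37 °C, read after 14 and 21 days. Compounds added as DMSO solutions at 500 down to 0.5 µM (twofold-type series: 500, 250, 125, 62.5, 32, 16, 8, 4, 2, 1, 0.5 µM). Isoniazid standard given in sterile water.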

[2] = system: Mycobacterium tuberculosis; assay: Antimycobacterial activity against Mycobacterium tuberculosis H37Rv My 331/88 after 21 days by micromethod; assay type: functional; conditions: H37Rv My 331/88, 504 h; in short: as §1
Mycobacterium kansasii [3] = assay: Antimycobacterial activity against Mycobacterium kansasii isolate 235/80 after 21 days by micromethod; assay type: functional; conditions: isolate 235/80, 504 h
In short: (§2)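 MIC in Šula's semisynthetic medium at 37 °C, read after 7, 14 and 21 days. Inoculum is strain dilution 10^-4; 235/80 is a collection strain and 6509/96 a clinical isolate. Compounds are added as DMSO solutions at 500, 250, 125, 62.5, 32, 16, 8, 4, 2, 1 and 0.5 µM. INH (in sterile water) and PAS are the reference drugs.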

Mycobacterium kansasii [4] = assay: Antimycobacterial activity against Mycobacterium kansasii isolate 235/80 after 14 days by micromethod; assay type: functional; conditions: isolate 235/80, 336 h; in short: as §2
Mycobacterium kansasii [5] = assay: Antimycobacterial activity against Mycobacterium kansasii isolate 6509/96 after 14 days by micromethod; assay type: functional; conditions: isolate 6509/96, 336 h; in short: as §2
Mycobacterium kansasii [6] = assay: Antimycobacterial activity against Mycobacterium kansasii isolate 6509/96 after 21 days by micromethod; assay type: functional; conditions: isolate 6509/96, 504 h; in short: as §2
Mycobacterium kansasii [7] = assay: Antimycobacterial activity against Mycobacterium kansasii isolate 235/80 after 7 days by micromethod; assay type: functional; conditions: isolate 235/80, 168 h; in short: as §2
Mycobacterium avium [8] = assay: Antimycobacterial activity against Mycobacterium avium My 330/80 after 14 days by micromethod; assay type: functional; conditions: My 330/80, 336 h
In short: (§3)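 M. avium My 330/80 (collection strain) inoculated at 10^-5 dilution into Šula's semisynthetic medium. Compounds added from DMSO solutions at 500, 250, 125, 62.5, 32, 16, 8, 4, 2, 1 and 0.5 µM. MIC determined by micromethod at 37 °C, read after 14 and 21 days.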

Mycobacterium kansasii [9] = assay: Antimycobacterial activity against Mycobacterium kansasii isolate 6509/96 after 7 days by micromethod; assay type: functional; conditions: isolate 6509/96, 168 h; in short: as §2
[10] = Cytotoxicity against human HepG2 cells assessed as reduction in cell viability after 24 hrs by MTS assay; assay type: toxicity, cell-based
In short: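 HepG2 cells (passages 33-37) are grown in MEM with 10% FBS, L-glutamine and non-essential amino acids. They are seeded at 1 × 10^4 cells/well and treated next day with 0.1-100 µM in triplicate for 24 h at 37 °C, 5% CO2. MTS reagent is added for 2 h and A490 read.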

Mycobacterium avium [11] = assay: Antimycobacterial activity against Mycobacterium avium My 330/80 after 21 days by micromethod; assay type: functional; conditions: My 330/80, 504 h; in short: as §3
[12] = Selectivity index, ratio of IC50 for human HepG2 cells to MIC for Mycobacterium tuberculosis H37Rv after 21 days; assay type: toxicity, cell-based; conditions: HepG2 cells versus Mycobacterium tuberculosis H37Rv, read-out: Selectivity Index
In short: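 HepG2 cells (passages 33-37) seeded at 1 × 10^4 per well and treated next day with 0.1–100 µM in triplicate. After 24 h at 37 °C, 5% CO2, MTS reagent added for 2 h and absorbance read at 490 nm. IC50 taken from viability relative to untreated control, then divided by the 21-day H37Rv MIC.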

Row | SMILES | MIC [1] | MIC [2] | MIC (Mycobacterium kansasii [3]) | MIC (Mycobacterium kansasii [4]) | MIC (Mycobacterium kansasii [5]) | MIC (Mycobacterium kansasii [6]) | MIC (Mycobacterium kansasii [7]) | MIC (Mycobacterium avium [8]) | MIC (Mycobacterium kansasii [9]) | IC50 at 24 h [10] | MIC (Mycobacterium avium [11]) | selectivity ratio at 504 h [12]
1 | O=C(Nc1ccc(Cl)c(Cl)c1)c1ccc(Cl)cc1O | 4 µM (≈ 1.27 µg/mL) | 4 µM (≈ 1.27 µg/mL) | 8 µM (≈ 2.53 µg/mL) | 8 µM (≈ 2.53 µg/mL) | 4 µM (≈ 1.27 µg/mL) | 8 µM (≈ 2.53 µg/mL) | 4 µM (≈ 1.27 µg/mL) | 16 µM (≈ 5.07 µg/mL) | 4 µM (≈ 1.27 µg/mL) | 2.23 µM | 16 µM (≈ 5.07 µg/mL) | 0.56
2 | O=C(Nc1ccc(Br)cc1)c1ccc(Cl)cc1O | 4 µM (≈ 1.31 µg/mL) | 4 µM (≈ 1.31 µg/mL) | 4 µM (≈ 1.31 µg/mL) | 4 µM (≈ 1.31 µg/mL) | 8 µM (≈ 2.61 µg/mL) | 8 µM (≈ 2.61 µg/mL) | 4 µM (≈ 1.31 µg/mL) | 16 µM (≈ 5.23 µg/mL) | 4 µM (≈ 1.31 µg/mL) | 3.24 µM | 16 µM (≈ 5.23 µg/mL) | 0.81
3 | O=C(Nc1ccc(C(F)(F)F)cc1)c1ccc(Cl)cc1O | 4 µM (≈ 1.26 µg/mL) | 4 µM (≈ 1.26 µg/mL) | 4 µM (≈ 1.26 µg/mL) | 4 µM (≈ 1.26 µg/mL) | 2 µM (≈ 0.631 µg/mL) | 4 µM (≈ 1.26 µg/mL) | 2 µM (≈ 0.631 µg/mL) | 8 µM (≈ 2.53 µg/mL) | 2 µM (≈ 0.631 µg/mL) | 2.64 µM | 8 µM (≈ 2.53 µg/mL) | 0.66
4 | O=C(Nc1ccc(Br)cc1)c1cc(Cl)ccc1O | 8 µM (≈ 2.61 µg/mL) | 16 µM (≈ 5.23 µg/mL) | 4 µM (≈ 1.31 µg/mL) | 4 µM (≈ 1.31 µg/mL) | 8 µM (≈ 2.61 µg/mL) | 8 µM (≈ 2.61 µg/mL) | 4 µM (≈ 1.31 µg/mL) | 8 µM (≈ 2.61 µg/mL) | 4 µM (≈ 1.31 µg/mL) | 3.14 µM | 8 µM (≈ 2.61 µg/mL) | 0.2
5 | O=C(Nc1ccc(C(F)(F)F)cc1)c1cc(Cl)ccc1O | 2 µM (≈ 0.631 µg/mL) | 2 µM (≈ 0.631 µg/mL) | 1 µM (≈ 0.316 µg/mL) | 1 µM (≈ 0.316 µg/mL) | 2 µM (≈ 0.631 µg/mL) | 2 µM (≈ 0.631 µg/mL) | 1 µM (≈ 0.316 µg/mL) | 8 µM (≈ 2.53 µg/mL) | 2 µM (≈ 0.631 µg/mL) |  | 8 µM (≈ 2.53 µg/mL) | 
6 | O=C(Nc1cc(C(F)(F)F)cc(C(F)(F)F)c1)c1cc(Br)ccc1O | 2 µM (≈ 0.856 µg/mL) | 2 µM (≈ 0.856 µg/mL) | 8 µM (≈ 3.43 µg/mL) | 8 µM (≈ 3.43 µg/mL) | 8 µM (≈ 3.43 µg/mL) | 8 µM (≈ 3.43 µg/mL) | 4 µM (≈ 1.71 µg/mL) | 16 µM (≈ 6.85 µg/mL) | 4 µM (≈ 1.71 µg/mL) | 7.8 µM | 16 µM (≈ 6.85 µg/mL) | 3.4
7 | O=C(Nc1cc(C(F)(F)F)cc(C(F)(F)F)c1)c1ccc(Cl)cc1O | 4 µM (≈ 1.53 µg/mL) | 4 µM (≈ 1.53 µg/mL) | 16 µM (≈ 6.14 µg/mL) | 8 µM (≈ 3.07 µg/mL) | 8 µM (≈ 3.07 µg/mL) | 8 µM (≈ 3.07 µg/mL) | 8 µM (≈ 3.07 µg/mL) | 16 µM (≈ 6.14 µg/mL) | 8 µM (≈ 3.07 µg/mL) | 9.55 µM | 16 µM (≈ 6.14 µg/mL) | 2.39
8 | O=C(Nc1ccc(C(F)(F)F)cc1)c1cc(Br)ccc1O | 1 µM (≈ 0.36 µg/mL) | 1 µM (≈ 0.36 µg/mL) | 4 µM (≈ 1.44 µg/mL) | 2 µM (≈ 0.72 µg/mL) | 4 µM (≈ 1.44 µg/mL) | 4 µM (≈ 1.44 µg/mL) | 2 µM (≈ 0.72 µg/mL) | 1 µM (≈ 0.36 µg/mL) | 2 µM (≈ 0.72 µg/mL) | 1.81 µM | 1 µM (≈ 0.36 µg/mL) | 1.81
9 | O=C(Nc1ccc(Cl)c(Cl)c1)c1cc(Br)ccc1O | 4 µM (≈ 1.44 µg/mL) | 4 µM (≈ 1.44 µg/mL) | 8 µM (≈ 2.89 µg/mL) | 8 µM (≈ 2.89 µg/mL) | 2 µM (≈ 0.722 µg/mL) | 4 µM (≈ 1.44 µg/mL) | 8 µM (≈ 2.89 µg/mL) | 8 µM (≈ 2.89 µg/mL) | 2 µM (≈ 0.722 µg/mL) | 31.5 µM | 8 µM (≈ 2.89 µg/mL) | 7.87
10 | O=C(Nc1ccc(C(F)(F)F)cc1)c1ccc(Br)cc1O | 1 µM (≈ 0.36 µg/mL) | 2 µM (≈ 0.72 µg/mL) | 4 µM (≈ 1.44 µg/mL) | 2 µM (≈ 0.72 µg/mL) | 4 µM (≈ 1.44 µg/mL) | 4 µM (≈ 1.44 µg/mL) | 2 µM (≈ 0.72 µg/mL) | 8 µM (≈ 2.88 µg/mL) | 2 µM (≈ 0.72 µg/mL) | 15 µM | 8 µM (≈ 2.88 µg/mL) | 7.52
11 | O=C(Nc1ccc(Br)cc1)c1ccc(Br)cc1O | 2 µM (≈ 0.742 µg/mL) | 4 µM (≈ 1.48 µg/mL) | 8 µM (≈ 2.97 µg/mL) | 8 µM (≈ 2.97 µg/mL) | 8 µM (≈ 2.97 µg/mL) | 8 µM (≈ 2.97 µg/mL) | 4 µM (≈ 1.48 µg/mL) | 16 µM (≈ 5.94 µg/mL) | 8 µM (≈ 2.97 µg/mL) | 7.59 µM | 16 µM (≈ 5.94 µg/mL) | 1.9
